NR2E3 ag-1: inhibitors of NR2E3-RetCOR corepressor binding, primary screen, NR2E3 agonist project, biochemical, TR-FRET, GST-NR2E3, biotin-RetCOR | 1536-well | 320,000 tested, 0.12% active | inhibition of corepressor binding, % at 4.78 µM;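 active means percent inhibition above the cutoff of mean plus 3 SD of all tested compounds, set per screening campaign, cut at about 20% in these data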;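 further: 0% = DMSO wells and 100% = biotin wells as full block of FRET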
Target sequence (Q9Y5X4 whole entry, looked up): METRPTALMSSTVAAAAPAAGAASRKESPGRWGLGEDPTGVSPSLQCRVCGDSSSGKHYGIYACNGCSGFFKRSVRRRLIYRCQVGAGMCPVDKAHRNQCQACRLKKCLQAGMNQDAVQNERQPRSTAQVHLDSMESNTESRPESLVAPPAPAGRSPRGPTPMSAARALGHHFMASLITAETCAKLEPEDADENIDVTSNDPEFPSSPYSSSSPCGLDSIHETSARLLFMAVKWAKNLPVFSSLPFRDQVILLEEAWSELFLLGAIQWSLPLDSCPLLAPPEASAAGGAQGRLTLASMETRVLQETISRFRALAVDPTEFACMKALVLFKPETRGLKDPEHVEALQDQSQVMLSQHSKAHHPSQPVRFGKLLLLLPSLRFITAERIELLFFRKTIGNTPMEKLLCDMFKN
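Material – GST-tagged NR2E3 plus biotinylated RetCOR corepressor · Quantity – NR2E3 fusion 1.35 nM · Times – 5 h incubation at 4 °C · Medium – pH 7.5 Tris-based buffer · Technique – TR-FRET, Eu(K)-anti-GST donor, streptavidin-D2 acceptor, ex 340, em 617/671 nm · Benchmarks – high control biotin, low control 0.6% DMSO · Format – 1536-well plates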
NR1D1 modulator: modulators of Rev-erb alpha DNA binding, primary screen, biochemical, FITC-DNA, fluorescence polarization, uHTS. Nuclear receptor subfamily 1 group D member 1 (Homo sapiens), P20393. Rev-erbα–FITC-DNA binding, 90 min. activity, % at 10 µM. 370,000 tested, 0.79% active;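 active means activity above about 14%, limit read from the data; passing the limit was not always enough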;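 further: 0% = DMSO wells with 35 nM protein and 100% = DMSO wells with 750 nM protein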
NR2E3 ag-2: NR2E3 agonists in two-hybrid cells, primary screen, cell-based, luminescence, CHO-S, Gal4-NCOR/VP16-NR2E3 | Photoreceptor-specific nuclear receptor (Homo sapiens), Q9Y5X4 | luciferase | inhibition of corepressor binding, % at 3.98 µM | 360,000 tested, 0.35% active;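 active means inhibition above the mean of all tested compounds plus 3 SD, cut at about 70% in these data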;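 further: 0% = DMSO with NR2E3 transfected cells and 100% = cells lacking NR2E3 construct; higher means lower luciferase signal from less NR2E3 corepressor binding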
PG9 Ab binder: binders of HIV-1 gp120 antibody PG9, primary screen, biochemical, TR-FRET; HIV-1 gp120 / PG9 antibody interaction; TR-FRET gp120-PG9 antibody binding; inhibition, % at 6.7 µM; 360,000 tested, 0.43% active; in the data active means inhibition above about 8.5%
PG9 binder conf: binders of anti-gp120 antibody PG9, confirmation, biochemical, TR-FRET; TR-FRET PG9 antibody binding; shares compounds with PG9 Ab binder; inhibition, % at 6.7 µM; 1,500 tested, 90% active; AID 651571, 2012; in the data active means inhibition above about 9%
PGV04 Ab binding: binders of control antibody PGV04, counter-screen for PG9 antibody binder project, biochemical, TR-FRET, distinct HIV envelope site; shares compounds with PG9 Ab binder; inhibition, % at 6.7 µM; AID 651604, 2012; 1,500 tested, 95% active; TR-FRET PGV04 antibody-gp120 binding; in the data active means inhibition above about 9.5%
PG9 binder DR: small-molecule binders of antibody PG9, dose response, biochemical, TR-FRET, HIV-1 gp120 antibody; shares compounds with PG9 Ab binder; TR-FRET PG9 antibody-gp120 binding inhibition; IC50, µM; 95 tested, under 10 active; AID 651848, 2012; in the data active means IC50 below about 10 µM
PGV04 binding DR: binders of control antibody PGV04, dose response, counter-screen for PG9 antibody binder project, biochemical, TR-FRET, distinct HIV envelope site; AID 651937, 2012; 95 tested, 20% active; IC50, µM; TR-FRET binding to control antibody PGV04; shares compounds with PG9 Ab binder
PG126 binding DR: binders of control antibody PG126, dose response, counter-screen for PG9 antibody binder project, biochemical, TR-FRET, distinct HIV envelope site; shares compounds with PG9 Ab binder; TR-FRET binding to antibody PG126, counterscreen; IC50, µM; 95 tested, 20% active
Active calls of the source: *; i = inactive; x = no result shown. A selection: hits, their analogues and other compounds. The true share with any hit is near 1.4%. Unless noted, no stated cut-off is given here; in the data, active means IC50 below about 9 µM; inactive means the rest.

SMILES	NR2E3 ag-1	NR1D1 modulator	NR2E3 ag-2	PG9 Ab binder	PG9 binder conf	PGV04 Ab binding	others
COc1ccc(C)cc1NC(=O)COC(=O)c1ccc2c(c1)OCO2	-1	8	9	24*	24*	28*
COc1ccc(N2CCN(c3cc(C)c4cccc(C)c4n3)CC2)cc1	-1	-1	6	2	x	x
CCOc1cc(C(=O)NCc2ccccc2)ccc1OCC(=O)N1CCCCC1	-2	8	20	-1	x	x
CCOc1cccc(-c2nn3c(-c4ccco4)nnc3s2)c1	6	0	-23	12*	39*	29*	PG9 binder DR=>67;PGV04 binding DR=>67;PG126 binding DR=>67
O=C(c1ccc(NS(=O)(=O)c2ccccc2)cc1)N1CCN(Cc2ccc3c(c2)OCO3)CC1	-3	2	5	11*	6	7
COc1ccc(N2CCN(C(=S)NC(=O)c3cccs3)CC2)c([N+](=O)[O-])c1	-1	3	1	0	x	x
CCOC(=O)C1(C)CCN1C(=O)c1ccc(Cl)nc1 (centres undefined)	x	-4	0	0	x	x
Cc1cccc(-c2nnc(NC(=O)c3ccc(N4C(=O)CCC4=O)cc3)s2)c1	-11	8	-25	17*	4	12*
O=C(COc1ccc2ccccc2c1)N1CCNCC1	6	1	-40	0	x	x
CCc1cccc(CC)c1NC(=O)Cn1c(-c2ccccc2Cl)nc2ccccc21	7	1	-33	17*	19*	25*
COc1cc(C(=O)Nc2cccc(-c3nc4cc(C)ccc4o3)c2C)cc(OC)c1OC	2	9	-67	12*	17*	27*
Cc1nc(N)c(Cc2ccccc2F)c(N)n1	3	-2	5	0	x	x
O=C(COC(=O)c1cc(Cl)ccc1O)c1ccc2c(c1)OCO2	1	8	-22	11*	10*	15*
COc1ccc(/C(O)=C2/C(=O)C(=O)N(CCCN3CCOCC3)C2c2ccc(Cl)cc2)cc1 (centres undefined)	x	1	-4	12*	26*	43*
NNc1ccc2c(C(F)(F)F)cc(C(F)(F)F)nc2n1	-1	0	3	-2	x	x
CC1(C)Cc2cccc(OCC(=O)NCc3ccc(F)cc3)c2O1	3	5	4	3	x	x
CCOc1ccc(N=C2SCC(=O)N2CC)cc1	1	-4	7	2	x	x
COc1ccc(C(=O)NCCN(C)C)c2nc3ccccc3cc12	x	8	-15	23*	20*	18*	PG9 binder DR=>67;PGV04 binding DR=>67;PG126 binding DR=>67
CC(=O)c1sc(C(C)(C)C)cc1NC(=O)c1ccccc1C(=O)O	11	-4	23	48*	57*	65*
CCOc1ccc(C(=O)Nc2ccc(NC(=O)c3ccco3)c(Cl)c2)cc1Br	-34	11	-30	36*	32*	44*
Cc1sc2nc(SCC(=O)Nc3ccccc3F)[nH]c(=O)c2c1C	-2	11	-27	8.7*	21*	34*
CCc1nnc(NC(=O)CSc2nnc3c(C)cc4c(C)ccc(C)c4n23)s1	2	4	-28	-8	x	x
CCOC(=O)c1sc2nc(C)c3c(c2c1N)CC(C)(C)OC3	2	2	-23	4	x	x
O=C(Nc1nc2c(F)cc(F)cc2s1)C1CCN(C(=O)c2ccc(F)cc2)CC1	-2	6	-71	9.1*	9.7*	17*
CCCCCC1NC(=O)NC1CCCCCC(=O)O (centres undefined)	2	2	-13	1	x	x
SMILES	NR2E3 ag-1	NR1D1 modulator	NR2E3 ag-2	PG9 Ab binder	PG9 binder conf	PGV04 Ab binding	others
COC(=O)c1ccc(NC(=O)c2ccc(NC(=O)c3ccco3)cc2)cc1	-34	3	-3	19*	17*	11*	PG9 binder DR=i;PGV04 binding DR=>67;PG126 binding DR=>67
Cc1ccccc1OCC(=O)N1N=C(C(F)(F)F)CC1(O)C(C)(C)C (centres undefined)	0	-10	-26	0	x	x
Cc1cccc2cc(COC(=O)c3ccccc3)c(=O)[nH]c12	-4	18	-13	23*	22*	38*
COc1ccc2[nH]c3c4c(ccc3c2c1)C(=O)C=CC4=O	x	-3	-30	10*	x	x
CCCC(=O)Nc1nnc(-c2cccc(OCC)c2)s1	8	8	-13	16*	22*	39*
O=C(COc1ccc(Br)cc1)NCCN1CCCC1	-3	-4	5	0	x	x
COc1cccc(C2/C(=C(\O)c3ccc4c(c3)OCCO4)C(=O)C(=O)N2CCCn2ccnc2)c1 (centres undefined)	7	-7	-44	12*	20*	23*
Cc1c(Cl)cnc(NC(=O)COC(=O)c2ccc3c(c2)OCO3)c1Cl	2	-1	-10	28*	16*	30*
Cc1ccccc1NC(=O)NCCCCc1ccccc1	0	-1	-6	-1	x	x
COc1ccc(NC(=O)c2oc3ccccc3c2NC(=O)C2CC2)cc1	1	18	-34	12*	9.0*	9	PG9 binder DR=>67;PGV04 binding DR=i;PG126 binding DR=i
O=c1oc(-c2cccs2)nc2c1cnn2-c1ccccc1	1	2	10	9.5*	13*	18*
O=C(Nc1nc(=O)c2ccccc2s1)c1ccccc1	5	23	-31	29*	51*	69*
COCCn1c(=NC(=O)c2sc3ccccc3c2Cl)sc2cc(S(N)(=O)=O)ccc21	8	-5	-18	18*	24*	35*

Compound activity as filed in PubChem BioAssay.
